Assay [1] is filed under the species Homo sapiens. The assay can be described thus: Inhibition of chymotrypsin-like activity of human 20S immunoproteasome using Suc-LLVY-AMC as substrate at 5 uM after 90 mins by fluorescence assay. An outline of the steps:
(§1)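 Purified human 20S immunoproteasome or constitutive proteasome, 2-fold diluted in 20 mM Tris/Cl pH 8.0, 0.5 mM EDTA, 0.035% SDS, at 50 ng/well. The enzyme was preincubated with compound (5 µM, from DMSO) for 90 min at room temperature. Then 100 µM Suc-LLVY-AMC was added and AMC fluorescence (Ex 360/Em 460) was read for 90 min. […] Run in triplicate.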

In assay [2] the test system is Proteasome. The assay can be described thus: Inhibition of chymotrypsin-like activity of constitutive proteasome (unknown origin) using Suc-LLVY-AMC as substrate at 5 uM after 90 mins by fluorescence assay. As to conditions: Homo sapiens. Type of assay: subcellular. Summed up:
as §1

Assay [3] is described as follows: Inhibition of chymotrypsin-like activity of human 20S immunoproteasome using Suc-LLVY-AMC as substrate after 90 mins by fluorescence assay.
For assay [4], the species on record is Homo sapiens. The assay can be described thus: Inhibition of chymotrypsin-like activity of human 20S immunoproteasome using Suc-LLVY-AMC as substrate at 1 uM after 90 mins by fluorescence assay.

SMILES strings stand for the structures. Residues, ends and D or L forms follow the SMILES beside them. *: point of attachment. Fmoc = O=C(OCC1c2ccccc2-c2ccccc21)*

As to `NC(=O)CC[C@H](NC(=O)[C@H](Cc1cnc[nH]1)NC(=O)OCC1c2ccccc2-c2ccccc21)C(=O)N1CCC[C@H]1C(=O)O` (Fmoc-His-Gln-Pro-OH), the inhibition (commonly the share of the control response that was lost under treatment) in assay [1] was found to be 35%; in assay [2], 24%.

On to `O=C(C[C@@H]1CCN(CC2CC2)C[C@@H]1[C@H]1CC(c2ccccc2Cl)=NO1)NCCc1ccccn1`, for which the inhibition was determined as 13% in assay [1] and 14% in assay [2].

`CCCCc1ccc2nc(-c3ccc(OC)cc3)cc(C(=O)NC[C@@H](C)C(=O)N3CCC[C@@H]3CO)c2c1`: the inhibition in assay [1] was 21%; in assay [2], 2%.

Turning to `Cc1ccc(CSC[C@@H](NC(=O)c2cc(-c3ccccc3)nc3ccccc23)C(=O)NCCCN2CCCC2=O)cc1`, in assay [3], the IC50 (commonly the concentration needed to halve the response being measured) came to 4.9 µM. Besides, the inhibition in assay [1] was 62%; in assay [2], 15%.

For the molecule `O=C1CN(/N=C/c2ccc(-c3ccc(Cl)cc3)o2)C(=O)N1CCCCN1CCN(C[C@@H](O)c2ccccc2)CC1`, the results for the inhibition in assay [1] and in assay [2] were 25% and 16%, respectively.

In the case of `CC[C@@H](NC(=O)[C@@H](CC(C)C)NC(=O)OCc1ccccc1)C(=O)C(=O)NCCCN1CCOCC1`, the inhibition turned out to be 14% in assay [1] and 6% in assay [2].

On to `CCC[C@H]1C[C@H](C(=O)N[C@@H]([C@@H]2O[C@H](SC)[C@@H](O)[C@@H](O)[C@@H]2O)[C@@H](C)O)N(C)C1`, for which the IC50 in assay [3] was determined as 22 µM. In addition, the inhibition in assay [1] was 36%; in assay [2] it was 2%.

On to `Cc1cccc(Nc2ccccc2C(=O)N[C@H](CC[S@+](C)[O-])C(=O)N[C@H](C)c2ccc(F)cc2)c1C`, for which the inhibition in assay [1] turned out to be 31%; in assay [2], 33%.

On to `CC[C@H](C)[C@H](NC(=O)[C@H]([C@@H](C)CC)N(C)C(C)=O)C(=O)N[C@H](C(=O)N[C@@H](CC(C)C)C(=O)[C@@]1(C)CO1)[C@@H](C)O`, for which, in assay [4], the inhibition was 100%.

`Cc1ccc(-c2cc(C(=O)NC[C@@H]3CCCO3)c3cc(CNS(=O)(=O)c4cccc(Cl)c4)ccc3n2)o1`: in assay [3], the IC50 came out at 1.7 µM. The values for the inhibition in assay [1] and in assay [2] were 85% and 20%, respectively.

Values taken from ChEMBL document CHEMBL3352696, “Selective immunoproteasome inhibitors with non-peptide scaffolds identified from structure-based virtual screening” (Bioorg Med Chem Lett, 2014).
